{"source": "paper PMC3076219", "about": "(European journal of immunology, 2009)", "key": {"monocytes [1]": {"test_system": "monocytes", "experiment": "Calcium mobilization in monocytes", "format": "cell-based, human", "method_in_brief": "(§1)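 Peripheral blood monocytes (kit-isolated from PBMC, CD14-checked) or THP-1 cells at 10^7/mL were loaded with 5 µM Indo-1-AM for 7 min at 37 °C, then held 10 min at RT and washed in cold PBS. Cells were run at 2×10^6/mL in KRP (PBS, 1.5 mM CaCl2, 1.5 mM MgSO4). After baseline they got a first stimulus, then a second. Flow cytometry used 351 nm excitation and the 405:485 nm ratio, gating live cells. Three independent experiments.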"}, "[2]": {"test_system": "125I-CXCL8 specific binding sites on neutrophils (CXCR1/2)", "experiment": "Competition with 125I-CXCL8 for binding to neutrophils", "set-up": "species or system human", "details": "1.25 nM 125I-CXCL8, 2h on ice, triplicate, dose-dependent, Fig. 5B"}, "immature dendritic cells": {"test_system": "immature dendritic cells", "details": "differentiated from monocytes; ref [9]; cited from earlier work"}, "neutrophils [3]": {"test_system": "neutrophils", "experiment": "Toxicity to neutrophils", "format": "cell-based, human"}, "CXCR2 [4]": {"test_system": "CXCR2", "details": "LL-37 treated neutrophils; ref [15]; cited from earlier work"}, "P2X7 [5]": {"test_system": "P2X7", "details": "LL-37; ref [14]; cited from earlier work"}, "THP-1 cells [6]": {"test_system": "THP-1 cells", "experiment": "Migration of THP-1 cells, 24-well Transwell", "format": "cell-based", "details": "LL-37 5 µM, CXCL1 50 nM, WKYMVm 5 µM, ATP 50 µM, BzATP 50 µM; 2 h, 37°C; Fig. 7E", "method_in_brief": "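CFSE-labelled monocytes or THP-1 cells (5 µM, 5 min RT) at 2×10^6/mL in phenol-red-free RPMI 1640 with 1% FBS went in the Transwell upper chamber (3-µm pores). Stimuli in the lower chamber included CXCL1 50 nM, WKYMVm 5 µM and ATP/BzATP 50 µM. Cells were used with or without 20 min preincubation with 10 µM CXCR2 antagonist. Incubation at 37 °C lasted 90 min for monocytes and 2 h for THP-1. Lower-well cells were read at 495 nm against a standard curve, in quadruplicate.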"}, "CXCR2 [7]": {"test_system": "CXCR2", "experiment": "Calcium mobilization in HEK293/CXCR2 cells", "format": "cell-based, human", "details": "Indo-1; Fig. 7A-B", "method_in_brief": "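They were washed in cold PBS, pelleted at 200 × g for 10 min at 4 °C, and resuspended in PBS with Ca/Mg. […] [Ca2+]i was read as the 405:485 nm ratio by flow cytometry, gating on living cells.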"}, "[8]": {"details": "cited from earlier work"}, "CXCR2 [9]": {"test_system": "CXCR2", "experiment": "Block of anti-CXCR2 antibody binding to neutrophils", "format": "cell-based, human", "details": "LL-37 treated neutrophils; Supporting Information Fig. 6A"}, "mast cells": {"test_system": "mast cells", "details": "ref [3], [9], [10]; cited from earlier work"}, "CXCR1 [10]": {"test_system": "CXCR1", "experiment": "CXCR1 surface expression on neutrophils, flow cytometry", "format": "cell-based, human", "method_in_brief": "(§2)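 Human blood neutrophils were isolated by dextran sedimentation and Ficoll (>95% CD16+) and held at 5×10^6/mL in RPMI 1640 with 1% FBS. They were treated 3h with a dose series (test peptide 1–10 µM; chemokines 1, 5, 10, 50 nM) or with 5 µM for 0.5–3h. Cells were blocked in 10% human serum and stained with anti-CXCR1-APC/anti-CXCR2-FITC or anti-P2X7-FITC, plus anti-CD16. Read-out was flow cytometry GMFI.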"}, "neutrophils [11]": {"test_system": "neutrophils", "details": "LL-37; ref [15]; cited from earlier work"}, "macrophages": {"test_system": "macrophages", "details": "including chemokines and their receptors; ref [6]; cited from earlier work"}, "FPR2": {"test_system": "FPR2", "experiment": "FPR2 surface expression on neutrophils", "format": "cell-based, human", "details": "LL-37; data not shown"}, "CXCR1 [12]": {"test_system": "CXCR1", "experiment": "Confocal analysis of CXCR1 internalization in neutrophils", "format": "cell-based, human", "details": "LL-37 5 µM or CXCL8 50 nM, 1 h, 37°C; Fig. 8", "method_in_brief": "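Neutrophils came from citrated donor blood by dextran sedimentation and Ficoll gradient. […] Cells were fixed in 2% paraformaldehyde, permeabilised with saponin and blocked with human serum. Anti-CXCR1 or anti-CXCR2 mAb (4°C), then Alexa 488 anti-mouse IgG, DAPI mount, confocal imaging; three independent experiments.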"}, "CXCR2 [13]": {"test_system": "CXCR2", "experiment": "Total CXCR2 protein in neutrophils, western blot", "format": "cell-based, human", "details": "LL-37 treated neutrophils, Supporting Information Fig. 6B"}, "neutrophils [14]": {"test_system": "neutrophils", "details": "cited from earlier work"}, "monocytes [15]": {"test_system": "monocytes", "details": "cited from earlier work"}, "[16]": {"test_system": "CXCR1 transfected HEK293 cells", "experiment": "Secondary necrosis of CXCR1 transfected HEK293 cells", "format": "cell-based", "details": "Supporting information Fig. 4"}, "THP-1 cells [17]": {"test_system": "THP-1 cells", "experiment": "Calcium mobilization in THP-1 cells", "format": "cell-based", "details": "Fig. 7C", "method_in_brief": "as §1"}, "P2X7 [18]": {"test_system": "P2X7", "experiment": "P2X7 surface expression on neutrophils, flow cytometry", "format": "cell-based, human", "details": "LL-37 treated neutrophils, 3h; Fig. 2D", "method_in_brief": "as §2"}, "CXCR1 [19]": {"test_system": "CXCR1", "experiment": "Calcium mobilization in HEK293/CXCR1 cells", "format": "cell-based, human", "details": "Indo-1; Fig. 7A-B", "method_in_brief": "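CXCR1-transfected HEK293 cells were loaded with 5 µM Indo-1-AM in 5 µM pluronic F-127/PBS for 30 min at RT. They were washed in cold PBS, spun at 200 × g for 10 min at 4 °C and suspended in PBS with calcium and magnesium. Stimulation followed baseline recording. Flow cytometric [Ca2+]i was read as the 405:485 nm emission ratio with 351 nm excitation. Three independent experiments.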"}, "CXCR2 [20]": {"test_system": "CXCR2", "experiment": "CXCR2 surface expression on neutrophils, flow cytometry", "format": "cell-based, human"}}, "note": "Where “and” joins values, the source holds several entries; their conditions need not be identical. Identical values can stand only once.", "data": [{"substance": "LL-37: ~4.5 kD active α-helical peptide, C-terminal domain of human cathelicidin hCAP18", "values": [{"measurement": "return of Ca2+ response to baseline, monocytes", "setting": "monocytes [1]; LL-37, Fig. 7D", "value": "returns to baseline for THP-1 cells, but not for neutrophils and monocytes"}, {"measurement": "cross-block of ATP stimulated calcium mobilization in monocytes", "setting": "monocytes [1]; LL-37 first, then ATP, Fig. 7D", "value": "neither ATP nor WKYMVm cross-block LL-37 stimulated calcium mobilization and vice versa"}, {"measurement": "cross-block of WKYMVm stimulated calcium mobilization in monocytes", "setting": "monocytes [1]; LL-37 first, then WKYMVm, Fig. 7D", "value": "neither ATP nor WKYMVm cross-block LL-37 stimulated calcium mobilization and vice versa"}, {"measurement": "calcium mobilization in monocytes", "setting": "monocytes [1]; LL-37 stimulated", "value": "stimulates calcium mobilization"}, {"measurement": "maximum competition of 125I-CXCL8 binding", "setting": "[2]; 2×10^6 cells", "value": "around 50%"}, {"measurement": "displacement of 125I-CXCL8", "setting": "[2]", "value": "partly displace"}, {"measurement": "migration of immature dendritic cells", "setting": "immature dendritic cells", "value": "but not immature dendritic cells"}, {"measurement": "cell membrane permeability", "setting": "neutrophils [3]; > 10 µM LL-37, 125I-CXCL8 enters cells non-specifically", "value": "can cause cell membrane permeability"}, {"measurement": "concentration with toxic activity on neutrophils", "setting": "neutrophils [3]; in 125I-CXCL8 binding study", "value": "> 10 µM and 10 µM"}, {"measurement": "down-regulation among 21 cell surface markers", "setting": "CXCR2 [4]", "value": "only CXCR2 was specifically down-regulated"}, {"measurement": "IL-1β processing and release from monocytes", "setting": "P2X7 [5]", "value": "induce IL-1β processing and release from monocytes"}, {"measurement": "stimulation of migration of THP-1 cells", "setting": "THP-1 cells [6]", "value": "but not THP-1 cells"}, {"measurement": "calcium mobilization in CXCR2 transfected HEK293 cells", "setting": "CXCR2 [7]", "value": "weak but similar patterns of calcium mobilization"}, {"measurement": "wound neovascularization", "setting": "[8]; ref [7]", "value": "promotes wound neovascularization"}, {"measurement": "re-epithelialization of healing skin", "setting": "[8]; ref [8]", "value": "re-epithelialization of healing skin"}, {"measurement": "block of anti-CXCR2 antibody binding", "setting": "CXCR2 [9]", "value": "did not block anti-CXCR2 antibodiy binding"}, {"measurement": "migration of mast cells", "setting": "mast cells", "value": "migration of human peripheral monocytes, neutrophils, CD4+ T cells, and mast cells"}, {"measurement": "CXCR1 surface expression, time course", "setting": "CXCR1 [10]; LL-37 5 µM, 0.5-3h, Fig. 1C", "value": "not affected by LL-37 treatment"}, {"measurement": "CXCR1 down-regulation at 10 µM", "setting": "CXCR1 [10]; LL-37 10 µM, 3h", "value": "does not down-regulate CXCR1"}, {"measurement": "ATP release", "setting": "neutrophils [11]", "value": "induces ATP release from neutrophils"}, {"measurement": "number of genes with stimulated expression by macrophages", "setting": "macrophages", "value": "over 40 genes"}, {"measurement": "FPR2 surface expression, time course", "setting": "FPR2", "value": "remained unchanged"}, {"measurement": "CXCR1 translocation (internalization)", "setting": "CXCR1 [12]", "value": "translocation of CXCR2 but not CXCR1 to the cytoplasmic granules"}, {"measurement": "total CXCR2 protein level", "setting": "CXCR2 [13]", "value": "no changes in total amounts"}, {"measurement": "migration of neutrophils", "setting": "neutrophils [14]; ref [3], [9], [10]", "value": "migration of human peripheral monocytes, neutrophils"}, {"measurement": "neutrophil migration (literature)", "setting": "neutrophils [14]; ref [9]", "value": "induces neutrophil migration"}, {"measurement": "migration of human peripheral monocytes", "setting": "monocytes [15]; ref [3], [9], [10]", "value": "migration of human peripheral monocytes"}, {"measurement": "in vitro migration of human peripheral blood monocytes", "setting": "monocytes [15]; ref [9]", "value": "induces in vitro migration of human peripheral blood monocytes"}, {"measurement": "generation of secondary necrotic cells, HEK293/CXCR1", "setting": "[16]", "value": "generation of secondary necrotic cells"}, {"measurement": "calcium signal in THP-1 cells", "setting": "THP-1 cells [17]", "value": "robust calcium signal"}, {"measurement": "return of Ca2+ response to baseline, THP-1", "setting": "THP-1 cells [17]; LL-37", "value": "returns to baseline for THP-1 cells"}, {"measurement": "block of ATP induced calcium mobilization by LL-37", "setting": "THP-1 cells [17]; THP-1", "value": "able to partially block"}, {"measurement": "P2X7 surface expression", "setting": "P2X7 [18]", "value": "up-regulate the expression of P2X7"}, {"measurement": "calcium mobilization in CXCR1 transfected HEK293 cells", "setting": "CXCR1 [19]", "value": "only CXCL8 gave a response"}, {"measurement": "down-regulation of CXCR2 in time course compared to untreated controls", "setting": "CXCR2 [20]; LL-37 5 µM, at 3h, p<0.001, Fig. 1B, four independent experiments", "value": 50, "unit": "%"}, {"measurement": "CXCR2 surface expression at 10 µM", "setting": "CXCR2 [20]; LL-37 10 µM, 3h", "value": "a further reduction was observed at 10 µM"}]}]}
